Laboratory results as given in ChEMBL document CHEMBL1250494, “Synthesis of new 3-aryl-4,5-dihydropyrazole-1-carbothioamide derivatives. An investigation on their ability to inhibit monoamine oxidase” (Eur J Med Chem, 2010).

What was measured:
[1] = target: T1, Amine oxidase [flavin-containing] A (Homo sapiens, UniProt P21397); assay: Inhibition of human recombinant MAOA expressed in baculovirus infected BTI insect cells assessed as hydrogen peroxide production at 100 uM after 15 mins by Amplex red assay; settings: 0.25 h; for inhibition (INH): 100 µM
T1 sequence (P21397 whole entry): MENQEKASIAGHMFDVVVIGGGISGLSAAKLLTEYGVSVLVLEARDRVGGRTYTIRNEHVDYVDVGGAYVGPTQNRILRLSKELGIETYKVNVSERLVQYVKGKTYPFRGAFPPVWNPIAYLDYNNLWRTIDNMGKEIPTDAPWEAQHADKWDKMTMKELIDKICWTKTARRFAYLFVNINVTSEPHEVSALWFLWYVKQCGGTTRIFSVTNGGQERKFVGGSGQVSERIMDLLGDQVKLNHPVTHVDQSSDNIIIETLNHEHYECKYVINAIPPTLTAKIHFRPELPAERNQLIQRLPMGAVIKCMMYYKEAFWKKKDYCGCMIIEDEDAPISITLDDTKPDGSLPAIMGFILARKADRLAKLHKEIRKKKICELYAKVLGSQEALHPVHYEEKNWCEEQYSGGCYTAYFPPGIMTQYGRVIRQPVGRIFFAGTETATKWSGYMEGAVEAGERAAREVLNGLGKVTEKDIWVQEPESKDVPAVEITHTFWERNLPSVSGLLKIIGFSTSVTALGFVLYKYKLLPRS
In short: (§1)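 Recombinant hMAO-A or hMAO-B, in an amount oxidizing 165 pmol p-tyramine/min in controls, preincubated with test drug 15 min at 37 °C in 0.05 M sodium phosphate pH 7.4, dark. Reaction started with 1 U/ml HRP, Amplex Red and 1 mM p-tyramine (final). Resorufin read at ex 545/em 590 nm over 15 min. Background subtracted; vehicle (DMSO) controls. Precipitation limited higher concentrations.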

[2] = target: T2, Amine oxidase [flavin-containing] B (Homo sapiens, UniProt P27338); assay: Inhibition of human recombinant MAOB expressed in baculovirus infected BTI insect cells assessed as hydrogen peroxide production at 100 uM after 15 mins by Amplex red assay; settings: 0.25 h; for inhibition (INH): 100 µM; in short: as §1
T2 sequence (P27338 whole entry): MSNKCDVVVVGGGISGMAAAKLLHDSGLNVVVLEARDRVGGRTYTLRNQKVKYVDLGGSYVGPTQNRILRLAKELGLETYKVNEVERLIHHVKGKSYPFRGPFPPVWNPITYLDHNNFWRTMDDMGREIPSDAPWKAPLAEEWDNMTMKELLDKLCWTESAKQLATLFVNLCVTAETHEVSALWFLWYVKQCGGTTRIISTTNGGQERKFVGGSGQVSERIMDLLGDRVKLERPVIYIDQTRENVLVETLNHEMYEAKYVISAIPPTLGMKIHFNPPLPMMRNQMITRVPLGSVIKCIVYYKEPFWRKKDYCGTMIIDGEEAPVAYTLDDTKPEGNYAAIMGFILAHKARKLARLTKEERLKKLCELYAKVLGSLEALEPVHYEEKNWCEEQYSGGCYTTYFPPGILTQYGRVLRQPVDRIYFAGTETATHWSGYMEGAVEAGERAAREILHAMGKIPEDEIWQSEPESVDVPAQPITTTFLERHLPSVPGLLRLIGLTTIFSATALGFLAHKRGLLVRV

[3] = target: T2, Amine oxidase [flavin-containing] B; assay: biochemical; format: cell-based
[4] = species: Homo sapiens; assay: Selectivity index, ratio of IC50 for human recombinant MAOA to IC50 for human recombinant MAOB
In short: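 IC50 values for hMAO-A and hMAO-B came from the Amplex Red/HRP assay, with 1 mM p-tyramine and readings at ex 545/em 590 nm at 37 °C. […] The selectivity index is IC50(MAO-A)/IC50(MAO-B). Where MAO-A was not inhibited, its IC50 was set at the highest concentration tested. Values are mean ± SEM.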

[5] = target: T2, Amine oxidase [flavin-containing] B; assay: Inhibition of human recombinant MAOB expressed in baculovirus infected BTI insect cells assessed as hydrogen peroxide production at 1 mM after 15 mins by Amplex red assay; settings: 0.25 h, 1000 µM; in short: as §1

inhibition (INH) [1]	inhibition (INH) [2]	IC50 [3]	Selectivity Index [4]	Structure (SMILES)	other results
Not Active				CNC(=S)N1CC(C)C(c2ccc(F)cc2)=N1 (stereo unspecified)	inhibition at 100 µM [2]: 40%
Not Active	Not Active			NC(=S)N1CCC(c2cccs2)=N1	
Not Active				CNC(=S)N1CC(C)C(c2ccccc2)=N1 (stereo unspecified)	inhibition at 100 µM [2]: 40%
				CNC(=S)N1CC(C)C(c2ccc(C)cc2)=N1 (stereo unspecified)	inhibition at 100 µM [1]: 40%; inhibition at 100 µM [2]: 40%
Not Active		71.3 µM	> 1.4	CNC(=S)N1CCC(c2cccc(OC)c2)=N1	
Not Active	Not Active			NC(=S)N1CCC(c2ccc(Cl)cc2Cl)=N1	
Not Active	Not Active			Cc1ccccc1C1=NN(C(N)=S)CC1	
Not Active	Not Active			COc1cccc(C2=NN(C(N)=S)CC2)c1	
Not Active	Not Active			CNC(=S)N1CCC(c2ccccc2C)=N1	
		84.6 µM	> 1.18	COc1ccc(C2=NN(C(N)=S)CC2C)cc1 (stereo unspecified)	inhibition at 100 µM [1]: 40%
Not Active	Not Active			NC(=S)N1CCC(c2ccc(F)cc2)=N1	
Not Active		51 µM	> 1.96	CNC(=S)N1CCC(c2ccc(F)cc2)=N1	
Not Active				Cc1ccc(C2=NN(C(N)=S)CC2C)cc1 (stereo unspecified)	inhibition at 100 µM [2]: 40%
Not Active		18.1 µM	> 5.51	Cc1ccc(C2=NN(C(N)=S)CC2)cc1	
				CC1CN(C(N)=S)N=C1c1ccc(Cl)cc1 (stereo unspecified)	inhibition at 100 µM [1]: 40%; inhibition at 100 µM [2]: 40%
		16.8 µM	> 5.96	CNC(=S)N1CCC(c2ccc(C)cc2)=N1	inhibition at 100 µM [1]: 40%
Not Active	Not Active			Cc1cccc(C2=NN(C(N)=S)CC2)c1	
Not Active		34.8 µM	> 2.87	CNC(=S)N1CC(C)C(c2ccc(Cl)cc2)=N1 (stereo unspecified)	
				O=C(NCCN1CCOCC1)c1ccc(Cl)cc1 [MOCLOBEMIDE]	inhibition (INH) [5]: Not Active
Not Active		53.4 µM	> 1.87	CNC(=S)N1CCC(c2cccc(C)c2)=N1	
Not Active	Not Active			CNC(=S)N1CCC(c2cccs2)=N1	
Not Active		49.4 µM	> 2.02	CNC(=S)N1CC(C)C(c2ccc(OC)cc2)=N1 (stereo unspecified)	
Not Active		15.5 µM	> 6.46	COc1ccc(C2=NN(C(N)=S)CC2)cc1	
Not Active		13.7 µM	> 7.3	CNC(=S)N1CCC(c2ccc(OC)cc2)=N1	
				CC1CN(C(N)=S)N=C1c1ccc(F)cc1 (stereo unspecified)	inhibition at 100 µM [1]: 40%; inhibition at 100 µM [2]: 40%
Not Active				CC1CN(C(N)=S)N=C1c1ccccc1 (stereo unspecified)	inhibition at 100 µM [2]: 40%
